Assay results: ChEMBL document CHEMBL1159207, “Structure and antimicrobial activity of diterpenes from the roots of Plectranthus hereroensis” (1994)
Converted amounts (≈) assume the structure as drawn.

Columns and labels:
[1] = test system: Staphylococcus aureus; experiment: Antimicrobial activity against Staphylococcus aureus by twofold serial broth microdilution assay; format: functional
Outline: (§1)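 Twofold serial broth microdilution in sterile Mueller-Hinton broth, over 500 µg/ml to 7.8 µg/ml. Samples were added as solutions in Me₂CO or MeOH, with solvent blanks included. After 24 h at 37°, MIC was taken as the lowest concentration that inhibited growth.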

[2] = test system: Vibrio cholerae; experiment: Antimicrobial activity against Vibrio cholerae by twofold serial broth microdilution assay; format: functional
[3] = test system: Enterococcus faecalis; experiment: Antimicrobial activity against Streptococcus faecalis by twofold serial broth microdilution assay; format: functional; outline: as §1
[4] = test system: Escherichia coli; experiment: Antimicrobial activity against Escherichia coli by twofold serial broth microdilution assay; format: functional; outline: as §1
[5] = test system: Shigella dysenteriae; experiment: Antimicrobial activity against Shigella dysenteriae by twofold serial broth microdilution assay; format: functional
[6] = test system: Salmonella typhimurium; experiment: Antimicrobial activity against Salmonella Typhimurium by twofold serial broth microdilution assay; format: functional, Salmonella enterica subsp. enterica serovar Typhimurium; details: Salmonella enterica; outline: as §1
[7] = test system: Pseudomonas aeruginosa; experiment: Antimicrobial activity against Pseudomonas aeruginosa by twofold serial broth microdilution assay; format: functional; outline: as §1
[8] = test system: Candida albicans; experiment: Antimicrobial activity against Candida albicans by twofold serial broth microdilution assay; format: functional
Outline: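 Samples were added as Me₂CO or MeOH solutions, with solvent blanks. Incubation was 24 h at 37°. MIC was the lowest concentration preventing visible growth of the organism.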

Compound	MIC [1] [µg/mL]	MIC [2] [µg/mL]	MIC [3] [µg/mL]	MIC [4] [µg/mL]	MIC [5] [µg/mL]	MIC [6] [µg/mL]	MIC [7] [µg/mL]	MIC [8] [µg/mL]
CC(C)C1=C(O)C(=O)C2=C(C1=O)[C@H](O)C[C@H]1C(C)(C)CCC[C@]21C [HORMINONE]	7.8 (≈ 23.5 µM)	7.8 (≈ 23.5 µM)	≥ 500	≥ 500	≥ 500	≥ 500	250 (≈ 752 µM)	250 (≈ 752 µM)
C=CCC1=C(O)C(=O)C2=C(C1=O)[C@H](O)C[C@H]1C(C)(C)CCC[C@]21C	–	–	≥ 500	≥ 500	≥ 500	≥ 500	250 (≈ 757 µM)	125 (≈ 378 µM)
